According to ChEMBL document CHEMBL2157863, “Synthesis and evaluation of novologues as C-terminal Hsp90 inhibitors with cytoprotective activity against sensory neuron glucotoxicity” (J Med Chem, 2012):
pEC50: −log10 of the molar value. Activity calls are given as the source filed them. The calls are words filed in the database; no cut-off is given here.

Columns and labels:
[1] = Cytoprotective activity against glucotoxicity in Sprague-Dawley rat DRG neurons assessed as cell viability at 1 uM by calcein-AM assay; format: functional; conditions: DRG neuron, read-out: Activity
Outline: (§1)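 Dorsal root ganglion neurons came from embryonic day 15–18 Sprague Dawley rats. They were trypsin-dissociated and grown on collagen in Neurobasal medium with 25 mM glucose, B-27 and 50 ng/ml NGF. Fluorodeoxyuridine and cytosine arabinoside were given for 2 days. On day 3, neurons received compound plus 20 mM excess glucose (45 mM total) for 4 h. Viability was read with 2 μM calcein AM, 30 min at 37°C, ex 485/em 520 nm, normalized to well protein.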

[2] = Cytoprotective activity against glucotoxicity in Sprague-Dawley rat DRG neurons assessed as cell viability by calcein-AM assay; format: functional; conditions: DRG neuron; outline: as §1
[3] = system: Nucleic Acid; assay: Activation of human HSP70 promoter transfected in rat 50B11 cells at 10 to 1000 nM after 16 hrs by luciferase reporter gene assay; format: cell-based
Outline: (§2)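 50B11 immortalized sensory neurons were grown in DMEM with 25 mM glucose, 10% FCS and 5 μg/ml blasticidin. They were lipofected with a luciferase reporter driven by the human Hsp70 promoter, which carries two heat shock elements. Cells were re-seeded after 24 h and exposed to compound for 16 h. Luciferase in lysates was normalized to total protein per well, with triplicate wells in at least three experiments.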

[4] = system: DRG neuron; assay: Induction of HSP70 protein expression in Sprague-Dawley rat DRG neurons at 10 to 1000 nM; format: functional
Outline: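 Rat embryonic DRG neurons were preincubated overnight with 10–1000 nM compound or DMSO, then exposed to 4 h hyperglycemia. Hsp70 and β-actin were measured by immunoblot. Band intensity of Hsp70 was normalized to β-actin and expressed as fold of control.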

[5] = target: T1, Heat shock protein HSP90 (Homo sapiens) (UniProt P07900+P08238); assay: Inhibition of HSP90 in human MCF7 cells assessed as degradation of Her2 up to 5 uM after 24 hrs by immunoblot analysis; format: cell-based
Outline: (§3)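 MCF7 cells were exposed to compound for 24 h. Lysates were immunoblotted for the Hsp90 clients Her2, Raf and Akt, with β-actin as loading control. Geldanamycin at 500 nM served as the positive control for client degradation.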

[6] = target: T1, Heat shock protein HSP90 (Homo sapiens); assay: Inhibition of HSP90 in human MCF7 cells assessed as degradation of Raf up to 5 uM after 24 hrs by immunoblot analysis; format: cell-based; outline: as §3
[7] = target: T1, Heat shock protein HSP90 (Homo sapiens); assay: Inhibition of HSP90 in human MCF7 cells assessed as degradation of Akt up to 5 uM after 24 hrs by immunoblot analysis; format: cell-based; outline: as §3
[8] = Ratio of KU-32 ED50 to compound ED50 for cytoprotective activity against glucotoxicity in Sprague-Dawley rat DRG neurons; format: functional, DRG neuron
[9] = system: Nucleic Acid; assay: Activation of human HSP70 promoter transfected in rat 50B11 cells at 1 uM after 16 hrs by luciferase reporter gene assay; format: cell-based; outline: as §2

| Compound | viability at 1 µM [1] | further results |
| --- | --- | --- |
| CO[C@@H]1[C@@H](O)[C@@H](O)[C@H](Oc2ccc(CCNC(C)=O)c(-c3ccccc3Cl)c2)OC1(C)C | 71% |  |
| CO[C@@H]1[C@@H](O)[C@@H](O)[C@H](Oc2ccc(CCNC(C)=O)c(-c3ccc(F)cc3)c2)OC1(C)C | 75% |  |
| CO[C@@H]1[C@@H](O)[C@@H](O)[C@H](Oc2ccc(C3CC=CCC3NC(C)=O)c(-c3cccc(C(F)(F)F)c3)c2)OC1(C)C (mixture of isomers) | 69% |  |
| CO[C@@H]1[C@@H](O)[C@@H](O)[C@H](Oc2ccc(CCNC(C)=O)c(-c3cccnc3)c2)OC1(C)C | 61% |  |
| CO[C@@H]1[C@@H](O)[C@@H](O)[C@H](Oc2ccc(CCNC(C)=O)c(-c3ccc(C(F)(F)F)cc3)c2)OC1(C)C | 74% |  |
| CO[C@@H]1[C@@H](O)[C@@H](O)[C@H](Oc2ccc(CCNC(C)=O)c(-c3ccccc3SC)c2)OC1(C)C | 83% | pEC50 [2]: 6.42 |
| COc1cccc(-c2cc(O[C@@H]3OC(C)(C)[C@H](OC)[C@@H](O)[C@H]3O)ccc2CCNC(C)=O)c1 | 78% |  |
| CO[C@@H]1[C@@H](O)[C@@H](O)[C@H](Oc2ccc(CCNC(C)=O)c(-c3cccc(C(F)(F)F)c3)c2)OC1(C)C | 83% | pEC50 [2]: 6.73 |
| CO[C@@H]1[C@@H](O)[C@@H](O)[C@H](Oc2ccc(CCNC(C)=O)c(-c3ccc(O)cc3)c2)OC1(C)C | 67% |  |
| CO[C@@H]1[C@@H](O)[C@@H](O)[C@H](Oc2ccc(CCNC(C)=O)c(-c3cccc(Cl)c3)c2)OC1(C)C | 90% |  |
| CO[C@@H]1[C@@H](O)[C@@H](O)[C@H](Oc2ccc(CCNC(C)=O)c(-c3ccncc3)c2)OC1(C)C | 81% |  |
| CO[C@@H]1[C@@H](O)[C@@H](O)[C@H](Oc2ccc(CCNC(C)=O)c(-c3cccc(CN4CCOCC4)c3)c2)OC1(C)C | 83% |  |
| CO[C@@H]1[C@@H](O)[C@@H](O)[C@H](Oc2ccc(C3CC=CCC3NC(C)=O)c(-c3cccc(F)c3)c2)OC1(C)C (mixture of isomers) | 78% |  |
| CO[C@@H]1[C@@H](O)[C@@H](O)[C@H](Oc2ccc(CCNC(C)=O)c(-c3ccc4c(c3)OCO4)c2)OC1(C)C | 83% | Activity [3]: inactive; Activity [4]: inactive; pEC50 [2]: 7.74 |
| CO[C@@H]1[C@@H](O)[C@@H](O)[C@H](Oc2ccc(CCNC(C)=O)c(-c3cccc(F)c3)c2)OC1(C)C [CEMDOMESPIB] | 95% | inhibition [5]: inactive; Activity [3]: Active; Activity [4]: Active; inhibition [6]: inactive; pEC50 [2]: 7.89; inhibition [7]: inactive; Ratio ED50 [8]: 14 |
| CO[C@@H]1[C@@H](O)[C@@H](O)[C@H](Oc2ccc3cc(NC(C)=O)c(=O)oc3c2C)OC1(C)C | 86% | Activity [3]: Active; Activity [4]: Active; pEC50 [2]: 6.62 |
| CO[C@@H]1[C@@H](O)[C@@H](O)[C@H](Oc2ccc(CCNC(C)=O)c(-c3cccc(C)c3)c2)OC1(C)C | 82% |  |
| COc1ccccc1-c1cc(O[C@@H]2OC(C)(C)[C@H](OC)[C@@H](O)[C@H]2O)ccc1CCNC(C)=O | 92% | Activity [9]: Active |
| CO[C@@H]1[C@@H](O)[C@@H](O)[C@H](Oc2ccc(CCNC(C)=O)c(-c3ccccc3)c2)OC1(C)C | 76% |  |
